This is an account of results in ChEMBL document CHEMBL4257564, “Rational Design, Synthesis, and Pharmacological Characterization of Novel Ghrelin Receptor Inverse Agonists as Potential Treatment against Obesity-Related Metabolic Diseases” (J Med Chem, 2018).

For orientation: half-life means how long it takes for the measured level to halve. Usually clearance stands for a measure of how efficiently the substance is removed, as volume per time. A word on the bioavailability: it is the share of a dose that reaches the circulation, judged against a reference dose that is usually intravenous. Usually IC50 stands for the concentration that inhibits the measured activity by half. For orientation: Papp A→B means how fast a substance crosses the layer from the apical side. As usually defined, the EC50 is the concentration that produces a half-maximal response.

A short description of series [1]: Protein binding in rat plasma at 1 uM after 6 hrs by equilibrium dialysis. It is filed as ADME, cell-free. The note with it: read-out: PPB. A digest of the protocol: (§1)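 Compound spiked at 1.0 µM final (0.5% DMSO) into plasma. Equilibrium dialysis against DPBS pH 7.4 across a 12–14 kD membrane for 6 h at 37 °C, in triplicate. Buffer-only controls used for nonspecific binding. Unbound fraction = acceptor/donor concentration by LC-MS/MS; reported as % bound.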
Background: In equilibrium dialysis free small molecules cross a membrane that holds back macromolecules.

The nature of series [2]: Half life in rat at 3 mg/kg, po via gavage by LC-MS/MS analysis. As to conditions: in vivo. It is filed as ADME, organism-based. In outline: (§2)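 Rats given 3 mg/kg by oral gavage as a suspension in 2% DMSO/98% of 0.5% CMC. EDTA plasma sampled at 0.25–24 h and analysed by LC-MS/MS. Bioavailability estimated against the 3 mg/kg i.v. arm.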
Series [3] in a line: Protein binding in mouse plasma at 1 uM after 6 hrs by equilibrium dialysis. It is filed as ADME, cell-free. As to conditions: read-out: PPB (converted). In outline:
as §1

Series [4] in a line: Plasma clearance in rat at 3 mg/kg, iv after 24 hrs by LC-MS/MS analysis. It is filed as ADME, organism-based. In outline:
(§3)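 Rats given 3 mg/kg i.v. via tail vein, in 2% DMSO/50% of 40% HP-β-CD. EDTA plasma sampled at 0.08–24 h and analysed by LC-MS/MS, calibration range 5-5000 ng/mL.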

The subject of series [5] is Mus musculus. The experiment in a line: Anti-obesity activity in C57BL/6J mouse assessed as inhibition of anamorelin-induced increase in food intake by measuring cumulative food intake at 30 mg/kg, po pretreated for 10 mins followed by anamorelin addition and measured after 1 hr post dose (reference value: 0.63 +/- 0.04 g).
The nature of series [6]: Oral bioavailability in rat at 3 mg/kg via gavage by LC-MS/MS analysis. It is filed as ADME, organism-based. The note with it: in vivo. A digest of the protocol:
as §2

Series [7] has as its system Mus musculus. The series is described as follows: Anti-obesity activity in C57BL/6J mouse assessed as inhibition of anamorelin-induced increase in food intake by measuring cumulative food intake at 30 mg/kg, po pretreated for 10 mins followed by anamorelin addition and measured after 24 hrs post dose (reference value: 8.31 +/- 0.2 g).
A short description of series [8]: Protein binding in human plasma at 1 uM after 6 hrs by equilibrium dialysis. It counts as ADME, cell-free. The note with it: read-out: PPB. In outline: as §1
Series [9] can be described thus: Half life in rat at 3 mg/kg, iv after 24 hrs by LC-MS/MS analysis. It is filed as ADME, organism-based. The note with it: in vivo. A digest of the protocol: as §3
For series [10], the system named is Mus musculus. The experiment in a line: Anti-obesity activity in C57BL/6J mouse assessed as inhibition of anamorelin-induced increase in food intake by measuring cumulative food intake at 10 mg/kg, ip pretreated for 10 mins followed by anamorelin addition and measured after 1 hr post dose (reference value: 0.63 +/- 0.04 g). It is filed as functional. In outline:
(§4)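 Male C57BL/6J mice (18–22 g at arrival), fed ad libitum. Dosed 10 mg/kg i.p. at t = 0 in 10% DMAC/6% Solutol HS 15/84% PBS, then anamorelin 30 mg/kg p.o. (0.5% CMC) at 10 min. Cumulative food intake recorded at 1, 2, 4, 8 and 24 h; n=6 per group; mean ± SEM; ANOVA with Dunnett test versus vehicle+anamorelin.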

Series [11] has as its system Mus musculus. The experiment in a line: Anti-obesity activity in C57BL/6J mouse assessed as inhibition of anamorelin-induced increase in food intake by measuring cumulative food intake at 10 mg/kg, ip pretreated for 10 mins followed by anamorelin addition and measured after 2 hrs post dose (reference value: 1.37 +/- 0.05 g). It counts as functional. In outline: as §4

The target of series [12] is T1, Growth hormone secretagogue receptor type 1 (Homo sapiens, UniProt Q92847). The experiment in a line: Antagonist activity at recombinant human GHSR1a expressed in HEK293 cells assessed as inhibition of ghrelin-induced intracellular calcium release incubated for 20 secs and measured after 2 mins by FLIPR assay. It counts as functional, cell-based. In outline:
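HEK293/GHSR1a cells were dye-loaded for 30-60 min. Compounds and 10 nM ghrelin were added at t = 20 s, with a 15 min compound preincubation described. Calcium response was read for 2 min. IC50 was taken from dose-response fits of the reduction in ghrelin response; mean of at least two independent runs done in triplicate.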
For orientation: Calcium assays in cells follow changes in intracellular calcium, usually with a dye or a luminescent sensor.

For another series, the system named is MDR1. The series is described as follows: Apparent permeability across apical to basolateral side in MDCK2 cells expressing human MDR1 at 1 uM after 90 mins in absence of MDR1 inhibitor cyclosporine A by LC-MS/MS analysis. It counts as ADME, cell-based, Canis lupus familiaris, MDCK-II. The note with it: dog, MDCK-MDR1. In outline: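 MDR1-MDCKII monolayers grown 4 days on transwell inserts, with integrity checked by TEER. Test item at 1 µM in HBSS/10 mM HEPES/25 mM glucose pH 7.4, in duplicate, added to the apical side. Receiver sampled after 90 min at 37 °C and analysed by LC-MS/MS; Papp = (dMr/dt)/(A×C0).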

Series [13] can be described thus: Protein binding in dog plasma at 1 uM after 6 hrs by equilibrium dialysis. It is filed as ADME, cell-free, Canis lupus familiaris. The note with it: read-out: PPB. In outline:
as §1

For series [14], the system named is Mus musculus. The experiment in a line: Anti-obesity activity in C57BL/6J mouse assessed as inhibition of anamorelin-induced increase in food intake by measuring cumulative food intake at 30 mg/kg, po pretreated for 10 mins followed by anamorelin addition and measured after 8 hrs post dose (reference value: 2.97 +/- 0.09 g).
For series [15], the target named is T1, Growth hormone secretagogue receptor type 1. The experiment in a line: Inverse agonist at recombinant human GHSR1a expressed in HEK293 cells assessed as decrease in IP1 accumulation after 1 hr by IP1-d2-based HTRF assay. The note with it: read-out: EC50. It counts as functional, cell-based. In outline: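 HEK293 cells stably expressing human GHSR1a were seeded on Matrigel in complete DMEM for 18–22 h at 37 °C, 5% CO2. Compound in stimulation buffer was applied for 1 h at 37 °C. IP1-d2 and Tb-cryptate were then added for 1 h at room temperature, with HTRF read at 620/665 nm. Mean of at least two independent runs in triplicate.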
In general terms: Time-resolved FRET reads energy transfer from a long-lived donor to a nearby acceptor.

A short description of series [16]: Clearance in human liver microsomes at 0.625 uM preincubated for 5 mins followed by NADPH addition and measured after 60 mins by LC-MS/MS analysis. The note with it: read-out: CLH. It counts as ADME, microsome. A digest of the protocol: (§5)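 Liver microsomes (0.625 mg/mL protein) in 50 mM potassium phosphate pH 7.4 with 0.625 µM test item, prewarmed 5 min at 37 °C. Reaction started with NADPH (5 mM solution). Samples taken at 0, 5, 15, 30 and 60 min into cold MeCN with internal standard, analysed by LC-MS/MS. Intrinsic clearance derived by the half-life approach.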

Series [17] deals with Mus musculus. The experiment in a line: Anti-obesity activity in C57BL/6J mouse assessed as inhibition of anamorelin-induced increase in food intake by measuring cumulative food intake at 30 mg/kg, po pretreated for 10 mins followed by anamorelin addition and measured after 2 hrs post dose (reference value: 1.37 +/- 0.05 g).
The nature of series [18]: Clearance in dog liver microsomes at 0.625 uM preincubated for 5 mins followed by NADPH addition and measured after 60 mins by LC-MS/MS analysis. It counts as ADME, Canis lupus familiaris, microsome. As to conditions: read-out: CLH. A digest of the protocol:
as §5

Series [19] is described as follows: Ratio of drug level in brain to plasma of rat at 3 mg/kg, iv after 2 hrs by LC-MS/MS analysis. It is filed as ADME, organism-based. As to conditions: read-out: BPR. A digest of the protocol: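 Rats given 3 mg/kg i.v. Brain collected 2 h post-dose after CO2 euthanasia and homogenized in 5 volumes of PBS pH 7.4. Brain and plasma levels measured by LC-MS/MS; ratio taken from the 2 h concentrations.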

T1 sequence (Q92847 whole entry): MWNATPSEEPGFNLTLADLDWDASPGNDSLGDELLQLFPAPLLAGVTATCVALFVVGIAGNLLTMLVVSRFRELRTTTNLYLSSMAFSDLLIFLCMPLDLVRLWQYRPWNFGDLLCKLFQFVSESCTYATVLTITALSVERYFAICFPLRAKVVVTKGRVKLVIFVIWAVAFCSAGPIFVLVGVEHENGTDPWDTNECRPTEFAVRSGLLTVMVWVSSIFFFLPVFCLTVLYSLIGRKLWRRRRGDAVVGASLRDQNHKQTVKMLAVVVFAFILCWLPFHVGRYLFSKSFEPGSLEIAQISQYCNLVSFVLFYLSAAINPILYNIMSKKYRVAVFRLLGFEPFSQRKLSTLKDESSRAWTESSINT

Take `Cc1cc(-c2ccc3c(c2)CC[C@H]3N2CCC(N(C)C(=O)N[C@@H](C)c3ccc(C#CC4CC4)c(Cl)c3Cl)CC2)ncn1`: the fraction unbound at 6 h, 1 µM in series [1] was 0.0001; in series [3] it was 0.0002; in [8], 0.0001; in [13] it was 0.0001. The half-life was 15.8 h in series [2] and 6.49 h in [9]. The clearance in series [4] is 15.2 mL/min/kg. For the same molecule, the Activity was 0.22 g in the series with Mus musculus [5]; 7.42 g in the series with Mus musculus [7]; 0.13 g in the series with Mus musculus [10]; 0.56 g with Mus musculus [11]; 1.8 g with Mus musculus [14]; 0.86 g in the series with Mus musculus [17]. Besides, in [6], the bioavailability is 27%. For the same molecule, the IC50 in series [12] came out at 68.2 nM. The apical-to-basolateral permeability (Papp A→B) at 1.5 h, 1 µM with MDR1 turned out to be 3.9 ×10⁻⁶ cm/s. The 50% effective concentration (EC50) in series [15] came to 29.4 nM. The microsomal CLint at 0.625 µM in series [16] is 74.7 µL/min/mg; in series [18], 52.2 µL/min/mg. In series [19], the Kp at 2 h worked out at 1.86.
